The target of series [1] is Cannabinoid receptor 1 (Homo sapiens, UniProt P21554). The series can be described thus: Antagonist activity at human Gi/o-coupled CNR1 expressed in CHOK1 cells assessed as inhibition in CP55940-induced beta-arrestin 2 recruitment at 20 uM incubated for 30 mins followed by CP55940 addition and measured after 90 or 180 mins by pathhunter beta-arrestin assay relative to control. In kind it is cell-based. Summed up:
(§1)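 PathHunter beta-arrestin recruitment, antagonist mode, run at DiscoverX. Cells seeded and held at 37 °C, then preincubated with test sample for 30 min at 37 °C or room temperature (1% vehicle). Agonist then added at EC80 for 90 or 180 min. IC50 comes from concentration–response runs in the same format.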
On the technique in general: Arrestin recruitment assays detect the binding of arrestin to an activated receptor.

The target of series [2] is Cannabinoid receptor 2 (Homo sapiens, UniProt P34972). As to the kind of experiment: Antagonist activity at human Gi/o-coupled CNR2 expressed in CHOK1 cells assessed as inhibition in CP55940-induced beta-arrestin 2 recruitment at 20 uM incubated for 30 mins followed by CP55940 addition and measured after 90 or 180 mins by pathhunter beta-arrestin assay relative to control. In kind it is cell-based. In short, it runs like this: as §1
Sequence of Cannabinoid receptor 2 (P34972 whole entry): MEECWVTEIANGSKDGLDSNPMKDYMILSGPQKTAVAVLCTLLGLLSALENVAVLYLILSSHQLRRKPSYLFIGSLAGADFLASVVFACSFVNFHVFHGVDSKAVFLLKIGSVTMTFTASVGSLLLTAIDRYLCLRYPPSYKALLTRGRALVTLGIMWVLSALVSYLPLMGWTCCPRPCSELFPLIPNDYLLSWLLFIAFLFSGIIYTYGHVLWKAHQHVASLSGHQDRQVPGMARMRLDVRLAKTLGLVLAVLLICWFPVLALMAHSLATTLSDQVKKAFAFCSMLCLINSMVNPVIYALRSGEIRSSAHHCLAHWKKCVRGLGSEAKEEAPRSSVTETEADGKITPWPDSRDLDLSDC

The target of series [3] is D(2) dopamine receptor (Homo sapiens) (UniProt P14416). The series can be described thus: Antagonist activity at human Gi/o-coupled DRD2L expressed in CHOK1 cells assessed as inhibition in dopamine-induced beta-arrestin 2 recruitment at 20 uM incubated for 30 mins followed by dopamine addition and measured after 90 or 180 mins by pathhunter beta-arrestin assay relative to control. It counts as cell-based. In short, it runs like this:
as §1

The target of series [4] is T1, Glucose-dependent insulinotropic receptor (Homo sapiens) (UniProt Q8TDV5).
T1 sequence (whole entry): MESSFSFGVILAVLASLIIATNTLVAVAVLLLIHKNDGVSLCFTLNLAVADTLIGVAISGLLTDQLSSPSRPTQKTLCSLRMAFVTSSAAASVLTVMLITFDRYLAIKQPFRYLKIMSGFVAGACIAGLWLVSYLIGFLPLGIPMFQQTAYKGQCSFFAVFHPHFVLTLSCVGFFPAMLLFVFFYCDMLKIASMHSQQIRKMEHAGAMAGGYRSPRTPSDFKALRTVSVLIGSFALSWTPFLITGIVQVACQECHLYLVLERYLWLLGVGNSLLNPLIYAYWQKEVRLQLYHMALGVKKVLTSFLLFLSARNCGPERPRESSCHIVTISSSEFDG
As to the kind of experiment: Antagonist activity at human GPR119 assessed as inhibition in oleoylethanolamide-induced beta-arrestin 2 recruitment at 20 uM incubated for 30 mins followed by oleoylethanolamide addition and measured after 90 or 180 mins by pathhunter beta-arrestin assay relative to control. In short, it runs like this: as §1

In series [5] the target is T2, Orexin receptor type 2 (Homo sapiens) (UniProt O43614).
T2 sequence (whole entry): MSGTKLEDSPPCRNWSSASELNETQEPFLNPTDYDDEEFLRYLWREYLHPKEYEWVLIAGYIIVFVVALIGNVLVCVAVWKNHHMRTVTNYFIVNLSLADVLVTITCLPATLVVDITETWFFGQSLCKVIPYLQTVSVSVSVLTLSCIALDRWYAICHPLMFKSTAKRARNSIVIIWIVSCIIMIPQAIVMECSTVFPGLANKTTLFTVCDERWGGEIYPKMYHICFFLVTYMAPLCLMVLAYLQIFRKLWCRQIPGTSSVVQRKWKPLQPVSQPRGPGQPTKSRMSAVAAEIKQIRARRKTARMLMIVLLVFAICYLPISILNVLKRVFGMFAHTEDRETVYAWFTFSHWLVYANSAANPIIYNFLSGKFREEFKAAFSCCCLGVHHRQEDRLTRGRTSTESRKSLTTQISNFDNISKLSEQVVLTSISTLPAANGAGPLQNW
As to the kind of experiment: Antagonist activity at human Gq-coupled HCRTR2 expressed in CHOK1 cells assessed as inhibition in Orexin A-induced beta-arrestin 2 recruitment at 20 uM incubated for 30 mins followed by Orexin A addition and measured after 90 or 180 mins by pathhunter beta-arrestin assay relative to control. In kind it is cell-based. In short, it runs like this: as §1

In series [6] the target is T3, Prolactin-releasing peptide receptor (Homo sapiens) (UniProt P49683).
T3 sequence (whole entry): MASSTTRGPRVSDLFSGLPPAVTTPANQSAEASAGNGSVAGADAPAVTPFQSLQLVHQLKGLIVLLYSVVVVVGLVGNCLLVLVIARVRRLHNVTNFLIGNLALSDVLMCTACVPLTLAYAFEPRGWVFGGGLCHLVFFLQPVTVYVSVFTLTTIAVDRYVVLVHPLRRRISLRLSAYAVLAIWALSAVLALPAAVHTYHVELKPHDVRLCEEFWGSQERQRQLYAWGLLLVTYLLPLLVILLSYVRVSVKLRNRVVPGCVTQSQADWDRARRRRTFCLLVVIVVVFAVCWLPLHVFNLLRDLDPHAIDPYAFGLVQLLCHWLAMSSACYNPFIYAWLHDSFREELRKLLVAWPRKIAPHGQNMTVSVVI
The series can be described thus: Antagonist activity at human Gq-coupled PRLHR expressed in CHOK1 cells assessed as inhibition in prolactin releasing peptide (1 to 31)-induced beta-arrestin 2 recruitment at 20 uM incubated for 30 mins followed by prolactin releasing peptide (1 to 31) addition and measured after 90 or 180 mins by pathhunter beta-arrestin assay relative to control. It counts as cell-based. In short, it runs like this: as §1

Series [7] deals with T4, Orexin receptor type 2 (Homo sapiens, UniProt O43614).
T4 sequence (O43614 whole entry): T2 sequence (whole entry)
As to the kind of experiment: Antagonist activity at human Gq-coupled HCRTR2 expressed in CHOK1 cells assessed as inhibition in Orexin A-induced beta-arrestin 2 recruitment incubated for 30 mins followed by Orexin A addition and measured after 90 or 180 mins by pathhunter beta-arrestin assay. It counts as cell-based. In short, it runs like this: (§2)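 PathHunter beta-arrestin recruitment, antagonist mode, run at DiscoverX. Cells seeded and held at 37 °C, then preincubated with test sample for 30 min at 37 °C or room temperature (1% vehicle). Agonist then added at EC80 for 90 or 180 min. […] IC50 comes from concentration–response runs in the same format.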

For series [8], the target named is T5, Muscarinic acetylcholine receptor M4 (Homo sapiens, UniProt P08173).
T5 sequence (P08173 whole entry): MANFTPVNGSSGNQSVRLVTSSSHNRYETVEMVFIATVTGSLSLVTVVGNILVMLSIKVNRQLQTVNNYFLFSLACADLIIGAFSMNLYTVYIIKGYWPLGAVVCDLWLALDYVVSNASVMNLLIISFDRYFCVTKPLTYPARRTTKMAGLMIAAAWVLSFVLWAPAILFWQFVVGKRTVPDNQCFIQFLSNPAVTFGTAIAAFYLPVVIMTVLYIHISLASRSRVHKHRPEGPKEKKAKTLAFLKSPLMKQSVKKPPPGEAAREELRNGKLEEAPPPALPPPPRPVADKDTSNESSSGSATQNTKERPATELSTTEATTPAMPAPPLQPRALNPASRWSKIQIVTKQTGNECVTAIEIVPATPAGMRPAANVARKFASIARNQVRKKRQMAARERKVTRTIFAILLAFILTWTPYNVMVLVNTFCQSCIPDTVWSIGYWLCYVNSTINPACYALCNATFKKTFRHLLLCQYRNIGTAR
As to the kind of experiment: Antagonist activity at human Gs/Gi/o-coupled CHRM4 expressed in CHOK1 cells assessed as inhibition in acetylcholine-induced beta-arrestin 2 recruitment incubated for 30 mins followed by acetylcholine addition and measured after 90 or 180 mins by pathhunter beta-arrestin assay. In kind it is cell-based. In short, it runs like this: as §2

The nature of series [9]: Toxicity in C57BL/6J mouse at 60 nmol, icv measured for 2 days by conditioned place preference test. The conditions noted are these: in vivo, icv_or_intrathecal, 48 h.

Sequence of Cannabinoid receptor 1 (P21554 whole entry): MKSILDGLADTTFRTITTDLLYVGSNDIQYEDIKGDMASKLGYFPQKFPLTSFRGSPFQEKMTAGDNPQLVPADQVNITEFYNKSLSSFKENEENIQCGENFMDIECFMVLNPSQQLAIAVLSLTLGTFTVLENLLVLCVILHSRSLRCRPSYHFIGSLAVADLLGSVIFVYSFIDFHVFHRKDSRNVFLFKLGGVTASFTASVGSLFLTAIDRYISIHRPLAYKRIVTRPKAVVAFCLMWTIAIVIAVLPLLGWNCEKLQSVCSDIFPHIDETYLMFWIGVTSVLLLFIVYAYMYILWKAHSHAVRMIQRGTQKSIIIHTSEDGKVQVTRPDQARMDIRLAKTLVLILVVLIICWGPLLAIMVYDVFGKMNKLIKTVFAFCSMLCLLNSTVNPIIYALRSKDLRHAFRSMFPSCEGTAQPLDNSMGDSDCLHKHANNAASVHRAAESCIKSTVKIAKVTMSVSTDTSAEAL
Sequence of D(2) dopamine receptor (Homo sapiens) (P14416 whole entry): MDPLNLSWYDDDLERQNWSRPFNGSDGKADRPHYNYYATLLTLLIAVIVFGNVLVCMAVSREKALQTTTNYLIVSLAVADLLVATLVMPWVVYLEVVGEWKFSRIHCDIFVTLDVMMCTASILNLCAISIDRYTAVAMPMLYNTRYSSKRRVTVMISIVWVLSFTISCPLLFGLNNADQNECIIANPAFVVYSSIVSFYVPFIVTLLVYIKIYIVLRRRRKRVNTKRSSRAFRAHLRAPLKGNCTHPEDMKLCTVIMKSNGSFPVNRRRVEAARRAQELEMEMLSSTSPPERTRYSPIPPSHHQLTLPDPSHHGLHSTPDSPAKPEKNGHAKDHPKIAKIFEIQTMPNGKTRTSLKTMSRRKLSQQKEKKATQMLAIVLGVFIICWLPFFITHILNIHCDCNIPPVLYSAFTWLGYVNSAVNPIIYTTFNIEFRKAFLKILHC

As a reminder, the inhibition is the relative decrease from the control value, in per cent. The term IC50 denotes the concentration that gives 50% inhibition. Turning to `CC[C@@]12CCCN3CCc4c([nH]c5ccccc45)[C@]31N(Cc1cn(Cc3ccccc3)nn1)C(=O)C2`, the inhibition in series [1] stood at 48%; in series [2], 60%; in series [3] it was 15%; in series [4], 30%; in series [5], 80%; in series [6], 59%. Besides, the half-maximal inhibitory concentration (IC50) worked out at 2.26 µM in series [7] and 12.5 µM in series [8]. Besides, the Activity result in series [9] is given as “Non-Toxic”.

Source of the values: ChEMBL document CHEMBL4342456, “Preventing Morphine-Seeking Behavior through the Re-Engineering of Vincamine's Biological Activity” (J Med Chem, 2020).
